Values after ≈ are worked out from the molar mass of the structure shown.
The compounds below were run on Staphylococcus aureus (assay: Antibacterial activity against methicillin-sensitive Staphylococcus aureus ATCC 6538 measured after overnight incubation by broth double-dilution method). Details: not given.
Assay type: functional
Method in brief: (§1)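 MIC by broth double-dilution in liquid Mueller-Hinton medium. Values are reported in µg/mL.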

Row | Compound | MIC
1 | O=c1c2ccccc2sn1-c1ccc(F)cc1 | 3.9 µg/mL (≈ 15.9 µM)

Each compound was assayed on Staphylococcus aureus (assay: Antibacterial activity against methicillin-sensitive Staphylococcus aureus ATCC 25923 measured after overnight incubation by broth double-dilution method). Details: not given.
Assay type: functional
Method in brief: as §1

Row | Compound | MIC
2 | O=c1c2ccccc2sn1-c1ccc(F)cc1 | 2 µg/mL (≈ 8.15 µM)

Each compound was assayed on Staphylococcus aureus (assay: Antibacterial activity against methicillin-sensitive Staphylococcus aureus ATCC 29213 measured after overnight incubation by broth double-dilution method). Details: not given.
Assay type: functional
Method in brief: as §1

Row | Compound | MIC
3 | O=c1c2ccccc2sn1-c1ccc(F)cc1 | 3.9 µg/mL (≈ 15.9 µM)

The compounds below were run on Staphylococcus aureus (assay: Antibacterial activity against methicillin-resistant Staphylococcus aureus ATCC 33591 measured after overnight incubation by broth double-dilution method). Details: not given.
Assay type: functional
Method in brief: as §1

Row | Compound | MIC
4 | O=c1c2ccccc2sn1-c1ccc(F)cc1 | 1 µg/mL (≈ 4.08 µM)

The compounds below were run on Staphylococcus aureus (assay: Antibacterial activity against methicillin-resistant Staphylococcus aureus 1 measured after overnight incubation by broth double-dilution method). Details: not given.
Assay type: functional
Method in brief: as §1

Row | Compound | MIC
5 | O=c1c2ccccc2sn1-c1ccc(F)cc1 | 3.9 µg/mL (≈ 15.9 µM)

What follows are compounds tested on Staphylococcus aureus (assay: Antibacterial activity against methicillin-resistant Staphylococcus aureus 2 measured after overnight incubation by broth double-dilution method). Details: not given.
Assay type: functional
Method in brief: as §1

Row | Compound | MIC
6 | O=c1c2ccccc2sn1-c1ccc(F)cc1 | 2 µg/mL (≈ 8.15 µM)

These compounds were tested on Staphylococcus aureus (assay: Antibacterial activity against methicillin-resistant Staphylococcus aureus BRS3 measured after overnight incubation by broth double-dilution method). Details: not given.
Assay type: functional
Method in brief: as §1

Row | Compound | MIC
7 | O=c1c2ccccc2sn1-c1ccc(F)cc1 | 3.9 µg/mL (≈ 15.9 µM)

The compounds below were run on Staphylococcus aureus (assay: Antibacterial activity against methicillin-resistant Staphylococcus aureus C1 measured after overnight incubation by broth double-dilution method). Details: not given.
Assay type: functional
Method in brief: as §1

Row | Compound | MIC
8 | O=c1c2ccccc2sn1-c1ccc(F)cc1 | 2 µg/mL (≈ 8.15 µM)

Each compound was assayed on Staphylococcus aureus (assay: Antibacterial activity against methicillin-resistant Staphylococcus aureus C2 measured after overnight incubation by broth double-dilution method). Details: not given.
Assay type: functional
Method in brief: as §1

Row | Compound | MIC
9 | O=c1c2ccccc2sn1-c1ccc(F)cc1 | 3.9 µg/mL (≈ 15.9 µM)

The compounds below were run on Staphylococcus aureus (assay: Antibacterial activity against methicillin-resistant Staphylococcus aureus C7 measured after overnight incubation by broth double-dilution method). Details: not given.
Assay type: functional
Method in brief: as §1

Row | Compound | MIC
10 | O=c1c2ccccc2sn1-c1ccc(F)cc1 | 1 µg/mL (≈ 4.08 µM)

Each compound was assayed on Staphylococcus aureus (assay: Antibacterial activity against methicillin-resistant Staphylococcus aureus C14 measured after overnight incubation by broth double-dilution method). Details: not given.
Assay type: functional
Method in brief: as §1

Row | Compound | MIC
11 | O=c1c2ccccc2sn1-c1ccc(F)cc1 | 3.9 µg/mL (≈ 15.9 µM)

What follows are compounds tested on Staphylococcus aureus (assay: Antibacterial activity against methicillin-resistant Staphylococcus aureus C16 measured after overnight incubation by broth double-dilution method). Details: not given.
Assay type: functional
Method in brief: as §1

Row | Compound | MIC
12 | O=c1c2ccccc2sn1-c1ccc(F)cc1 | 3.9 µg/mL (≈ 15.9 µM)

What follows are compounds tested on Staphylococcus aureus (assay: Antibacterial activity against methicillin-resistant Staphylococcus aureus C19 measured after overnight incubation by broth double-dilution method). Details: not given.
Assay type: functional
Method in brief: as §1

Row | Compound | MIC
13 | O=c1c2ccccc2sn1-c1ccc(F)cc1 | 2 µg/mL (≈ 8.15 µM)

Each compound was assayed on Staphylococcus aureus (assay: Antibacterial activity against methicillin-resistant Staphylococcus aureus G1 measured after overnight incubation by broth double-dilution method). Details: not given.
Assay type: functional
Method in brief: as §1

Row | Compound | MIC
14 | O=c1c2ccccc2sn1-c1ccc(F)cc1 | 2 µg/mL (≈ 8.15 µM)

Each compound was assayed on Staphylococcus aureus (assay: Antibacterial activity against methicillin-resistant Staphylococcus aureus G6 measured after overnight incubation by broth double-dilution method). Details: not given.
Assay type: functional
Method in brief: as §1

Row | Compound | MIC
15 | O=c1c2ccccc2sn1-c1ccc(F)cc1 | 3.9 µg/mL (≈ 15.9 µM)

What follows are compounds tested on Staphylococcus aureus (assay: Antibacterial activity against methicillin-resistant Staphylococcus aureus G12 measured after overnight incubation by broth double-dilution method). Details: not given.
Assay type: functional
Method in brief: as §1

Row | Compound | MIC
16 | O=c1c2ccccc2sn1-c1ccc(F)cc1 | 2 µg/mL (≈ 8.15 µM)

What follows are compounds tested on Staphylococcus aureus (assay: Antibacterial activity against methicillin-resistant Staphylococcus aureus G14 measured after overnight incubation by broth double-dilution method). Details: not given.
Assay type: functional
Method in brief: as §1

Row | Compound | MIC
17 | O=c1c2ccccc2sn1-c1ccc(F)cc1 | 2 µg/mL (≈ 8.15 µM)

The compounds below were run on Staphylococcus aureus (assay: Antibacterial activity against methicillin-resistant Staphylococcus aureus NRS4 measured after overnight incubation by broth double-dilution method). Details: not given.
Assay type: functional
Method in brief: as §1

Row | Compound | MIC
18 | O=c1c2ccccc2sn1-c1ccc(F)cc1 | 3.9 µg/mL (≈ 15.9 µM)

The compounds below were run on Staphylococcus aureus (assay: Antibacterial activity against methicillin-resistant Staphylococcus aureus NRS51 measured after overnight incubation by broth double-dilution method). Details: not given.
Assay type: functional
Method in brief: as §1

Row | Compound | MIC
19 | O=c1c2ccccc2sn1-c1ccc(F)cc1 | 3.9 µg/mL (≈ 15.9 µM)

The compounds below were run on Staphylococcus aureus (assay: Antibacterial activity against methicillin-resistant Staphylococcus aureus NRS77 measured after overnight incubation by broth double-dilution method). Details: not given.
Assay type: functional
Method in brief: as §1

Row | Compound | MIC
20 | O=c1c2ccccc2sn1-c1ccc(F)cc1 | 3.9 µg/mL (≈ 15.9 µM)

What follows are compounds tested on Staphylococcus aureus (assay: Antibacterial activity against methicillin-resistant Staphylococcus aureus S14 measured after overnight incubation by broth double-dilution method). Details: not given.
Assay type: functional
Method in brief: as §1

Row | Compound | MIC
21 | O=c1c2ccccc2sn1-c1ccc(F)cc1 | ≤ 0.25 µg/mL

What follows are compounds tested on Staphylococcus aureus (assay: Antibacterial activity against methicillin-resistant Staphylococcus aureus S17 measured after overnight incubation by broth double-dilution method). Details: not given.
Assay type: functional
Method in brief: as §1

Row | Compound | MIC
22 | O=c1c2ccccc2sn1-c1ccc(F)cc1 | 3.9 µg/mL (≈ 15.9 µM)

Each compound was assayed on Staphylococcus aureus (assay: Antibacterial activity against methicillin-resistant Staphylococcus aureus S22 measured after overnight incubation by broth double-dilution method). Details: not given.
Assay type: functional
Method in brief: as §1

Row | Compound | MIC
23 | O=c1c2ccccc2sn1-c1ccc(F)cc1 | 2 µg/mL (≈ 8.15 µM)

Each compound was assayed on Staphylococcus aureus (assay: Antibacterial activity against methicillin-resistant Staphylococcus aureus S24 measured after overnight incubation by broth double-dilution method). Details: not given.
Assay type: functional
Method in brief: as §1

Row | Compound | MIC
24 | O=c1c2ccccc2sn1-c1ccc(F)cc1 | 2 µg/mL (≈ 8.15 µM)

The compounds below were run on Staphylococcus aureus (assay: Antibacterial activity against methicillin-resistant Staphylococcus aureus USA100 measured after overnight incubation by broth double-dilution method). Details: not given.
Assay type: functional
Method in brief: as §1

Row | Compound | MIC
25 | O=c1c2ccccc2sn1-c1ccc(F)cc1 | 2 µg/mL (≈ 8.15 µM)

Each compound was assayed on Staphylococcus aureus (assay: Antibacterial activity against methicillin-resistant Staphylococcus aureus USA200 measured after overnight incubation by broth double-dilution method). Details: not given.
Assay type: functional
Method in brief: as §1

Row | Compound | MIC
26 | O=c1c2ccccc2sn1-c1ccc(F)cc1 | 3.9 µg/mL (≈ 15.9 µM)

Each compound was assayed on Staphylococcus aureus (assay: Antibacterial activity against methicillin-resistant Staphylococcus aureus USA300 measured after overnight incubation by broth double-dilution method). Details: not given.
Assay type: functional
Method in brief: as §1

Row | Compound | MIC
27 | O=c1c2ccccc2sn1-c1ccc(F)cc1 | 2 µg/mL (≈ 8.15 µM)

Each compound was assayed on Staphylococcus aureus (assay: Antibacterial activity against methicillin-resistant Staphylococcus aureus USA600 measured after overnight incubation by broth double-dilution method). Details: not given.
Assay type: functional
Method in brief: as §1

Row | Compound | MIC
28 | O=c1c2ccccc2sn1-c1ccc(F)cc1 | 2 µg/mL (≈ 8.15 µM)

Each compound was assayed on Staphylococcus epidermidis (assay: Antibacterial activity against Staphylococcus epidermidis ATCC 35984 measured after overnight incubation by broth double-dilution method). Details: RP62A.
Assay type: functional
Method in brief: (§2)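 MIC by broth double-dilution in Mueller-Hinton medium. Re-testing at the time-kill inoculum used 1×10^6 CFU/mL.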

Row | Compound | MIC
29 | O=c1c2ccccc2sn1-c1ccc(F)cc1 | 2 µg/mL (≈ 8.15 µM)

What follows are compounds tested on Enterococcus faecalis (assay: Antibacterial activity against Enterococcus faecalis ATCC 29212 measured after overnight incubation by broth double-dilution method). Details: not given.
Assay type: functional
Method in brief: as §2

Row | Compound | MIC
30 | O=c1c2ccccc2sn1-c1ccc(F)cc1 | 62.5 µg/mL (≈ 255 µM)

These compounds were tested on Enterococcus faecalis (assay: Antibacterial activity against Enterococcus faecalis ATCC 49533 measured after overnight incubation by broth double-dilution method). Details: not given.
Assay type: functional
Method in brief: as §2

Row | Compound | MIC
31 | O=c1c2ccccc2sn1-c1ccc(F)cc1 | > 125 µg/mL

Each compound was assayed on Enterococcus faecium (assay: Antibacterial activity against Enterococcus faecium BM4105-RF measured after overnight incubation by broth double-dilution method). Details: not given.
Assay type: functional
Method in brief: as §1

Row | Compound | MIC
32 | O=c1c2ccccc2sn1-c1ccc(F)cc1 | 31.3 µg/mL (≈ 128 µM)

Each compound was assayed on Enterococcus (assay: Antibacterial activity against Vancomycin-resistant Enterococcus measured after overnight incubation by broth double-dilution method). Details: not given.
Assay type: functional
Method in brief: as §1

Row | Compound | MIC
33 | O=c1c2ccccc2sn1-c1ccc(F)cc1 | 2 µg/mL (≈ 8.15 µM)

The compounds below were run on Listeria monocytogenes (assay: Antibacterial activity against Listeria monocytogenes ATCC 19115 measured after overnight incubation by broth double-dilution method). Details: not given.
Assay type: functional
Method in brief: as §2

Row | Compound | MIC
34 | O=c1c2ccccc2sn1-c1ccc(F)cc1 | 2 µg/mL (≈ 8.15 µM)

The compounds below were run on Mycolicibacterium smegmatis (assay: Antibacterial activity against Mycobacterium smegmatis MC2-155 measured after overnight incubation by broth double-dilution method). Details: str. MC2 155.
Assay type: functional
Method in brief: as §1

Row | Compound | MIC
35 | O=c1c2ccccc2sn1-c1ccc(F)cc1 | 1 µg/mL (≈ 4.08 µM)

Each compound was assayed on Staphylococcus aureus (assay: Antibiofilm activity against methicillin-sensitive Staphylococcus aureus ATCC 6538 assessed as reduction of biofilm at 62..5 ug/ml measured after 24 hrs by crystal violet staining based method relative to control). Details: not given.
Assay type: functional
Parameters: scale not given: the % may be the effect or the level left

Row | Compound | Activity
36 | O=c1c2ccccc2sn1-c1ccc(F)cc1 | 10%

— ChEMBL document CHEMBL3864121, “Development of ebsulfur analogues as potent antibacterials against methicillin-resistant Staphylococcus aureus” (Bioorg Med Chem, 2016)
